Compound activity: PubChem BioAssay, Sanford-Burnham Center for Chemical Genomics
SENP6 block: inhibitors of human SENP6 protease; Q9GZR1; Recombinant SENP6 catalytic domain, aminoluciferin luminescence; inhibition, % at 10 µM; 330,000 tested, 1.8% active;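 active = inhibition above about 50% at the single tested dose, limit read from the data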;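 note: plate controls were DMSO wells with enzyme for no effect and DMSO wells lacking enzyme for full effect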
SENP7 inh: blocks the human protease SENP7 | 330,000 tested, 1.5% active | recombinant SENP7, Z-RLRGG-aminoluciferin luminescence, 40 min | AID 434973 | Q9BQF6 | inhibition, % at 5 µM;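 active = inhibition above about 50% at the single test dose, limit read from the data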;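 note: plate controls were DMSO with enzyme for no effect and no enzyme buffer wells for full effect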
SENP1 FRET inh: blocks the human SENP1 SUMO protease catalytic domain; Q9P0U3; recombinant SENP1 catalytic domain, CyPet-SUMO1-YPet FRET cleavage; inhibition, % at 10 µM; 360,000 tested, 0.21% active;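 active = inhibition at least 30% at 10 µM, raw YFP signal under a set limit, fluorescence ratio 0.5 to 1.5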;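 note: 0% = enzyme with DMSO and 100% = no enzyme wells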
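Assay system – human recombinant His6-tagged SENP1 catalytic domain enzyme · Input – SENP1 enzyme, 20 pM final · Buffer or medium – Tris pH 8 buffer plus EDTA, NaCl, BME, BSA, NP40, catalase · Schedule – 50 min reaction at room temperature · Technique – FRET read of cyan and yellow fluorescence · Control set – no-enzyme wells low, DMSO-plus-enzyme wells high control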
SENP8 block-1: SENP8 protease inhibition. Q96LD8. purified SENP8, Z-RLRGG-aminoluciferin cleavage, luminescence. inhibition, % at 10 µM. 330,000 tested, 1.2% active; in the data active = inhibition above about 50%
Target sequence (Q96LD8 whole entry, looked up): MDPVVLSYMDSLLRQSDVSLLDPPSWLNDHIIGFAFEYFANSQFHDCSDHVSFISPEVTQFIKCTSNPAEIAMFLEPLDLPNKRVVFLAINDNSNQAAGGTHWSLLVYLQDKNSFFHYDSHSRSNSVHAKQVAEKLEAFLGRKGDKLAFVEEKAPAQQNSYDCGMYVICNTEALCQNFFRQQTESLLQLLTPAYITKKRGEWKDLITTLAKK
SENP8 block-2: inhibitors of human SENP8 protease; Q96LD8; recombinant SENP8, Nedd8 substrate fluorescence; 360,000 tested, 0.64% active; inhibition, % at 20 µM; in the data active = inhibition mostly above about 40%, no sharp cut-off; inactive = mostly below about 27%
SENP8 conf: human SENP8 inhibition, confirmed; shares compounds with SENP7 inh; Recombinant SENP8, Z-RLRGG-aminoluciferin luminescence, 60 min; inhibition, % at 12.5 µM; 6,200 tested, 40% active; AID 488912;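 active = mean inhibition across replicates above about 50%, limit read from the data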
SENP6 confirm: human SENP6 inhibition, confirmed; shares compounds with SENP7 inh; recombinant SENP6, Z-RLRGG-aminoluciferin luminescence; inhibition, % at 12.5 µM; 6,200 tested, 58% active
SENP7 conf: human SENP7 inhibition, confirmed; 6,200 tested, 69% active; AID 488917; inhibition, % at 12.5 µM; recombinant SENP7, Z-RLRGG-aminoluciferin luminescence, 40 min; shares compounds with SENP7 inh
Casp3 SENP sel: caspase-3 inhibition (SENP selectivity assay). purified caspase-3, Z-DEVD-aminoluciferin luminescence, 60 min. AID 488918. 6,200 tested, 60% active. inhibition, % at 12.5 µM. shares compounds with SENP7 inh;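 active = mean inhibition above about 50%, limit read from the data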;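 note: plate controls were enzyme with DMSO for no effect and wells without caspase-3 for full effect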
Target sequence (P42574 28-227 limits assumed): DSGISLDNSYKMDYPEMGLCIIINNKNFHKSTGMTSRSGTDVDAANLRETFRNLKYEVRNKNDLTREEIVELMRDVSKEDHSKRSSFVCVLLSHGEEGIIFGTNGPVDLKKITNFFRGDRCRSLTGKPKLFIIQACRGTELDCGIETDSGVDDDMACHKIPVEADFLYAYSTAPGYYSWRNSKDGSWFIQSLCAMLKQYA
Luc interf: luminescence interference (SENP counter-screen) | shares compounds with SENP7 inh | Pre-incubated SENP8/Z-RLRGG-aminoluciferin, luciferase luminescence interference | inhibition, % at 12.5 µM | 6,200 tested, 39% active;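 active = mean inhibition above about 50% when retested at one dose, limit read from the data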;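 note: plate controls were DMSO wells with completed reaction for no effect and substrate without enzyme for full effect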
* = called active by the depositor; . = not tested or not shown. An excerpt weighted towards active compounds, which were near 2.5% of everything screened.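 Rule for the calls, unless noted: active = mean inhibition above about 50% in the one-dose retest (limit read from the data); inactive = the rest.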

SMILES	SENP6 block	SENP7 inh	SENP1 FRET inh	SENP8 block-1	SENP8 block-2	SENP8 conf	SENP6 confirm	SENP7 conf	Casp3 SENP sel	Luc interf
Cc1cc(C(=O)NNC(=O)NC(C)C)no1	5	-8	1	-4	15	.	.	.	.	.
Cc1ccccc1C(=O)Nc1ccc2c(c1)OCCO2	63*	69*	2	55*	17	53*	52*	84*	85*	67*
Cc1nn(C)cc1/C=C/C(=O)c1ccc(O)cc1	53*	-4	4	31	-4	-10	-16	-13	4	38
Cc1c(Cl)ccc2sc(NC(=O)c3ccco3)nc12	67*	86*	2	78*	-212	35	86*	72*	54*	20
N/C(=N\OC(=O)c1ccco1)c1ccc(Cl)cc1	94*	88*	2	79*	5	23	12	30	38	30
C=C1CCc2c([nH]c3ccc(OCC(C)C)cc23)C1=O	95*	-2	-15	8	-279	12	4	7	4	3
Oc1ccc(/C=N/Nc2ncc(Br)cn2)c(O)c1	86*	72*	1	58*	9	73*	73*	90*	70*	75*
CCOc1cccc(-c2nc3cc(C)ccc3o2)c1	79*	46	0	40	14	24	49	83*	45	36
Cc1ccc(-n2nc3c(=O)n(CCCC(=O)N4CCC(C(N)=O)CC4)nc(C)c3c2C)cc1	-1	5	1	3	11	.	.	.	.	.
O=C(COC(=O)c1ccccc1Nc1ccc(SC(F)F)cc1)NCc1ccco1	65*	40	-3	16	-137	-25	6	3	5	2
CCN(CC)c1ccc(/C=N/NC(=O)c2ccoc2C)cc1	97*	101*	-20	95*	-437	97*	100*	103*	98*	83*
COCCn1c(SCC(=O)NC2CC2)nnc1-c1ccc(Cl)cc1	-5	-3	-1	-9	7	.	.	.	.	.
CC1CCc2c(sc(NC(=O)c3cccs3)c2C(=O)O)C1 (centres undefined)	88*	-4	2	76*	-28	86*	86*	92*	66*	86*
COc1cccc(-c2nnc(NC(C)=O)o2)c1	1	-6	1	-6	-3	.	.	.	.	.
Oc1ccccc1OCc1nc2ccccc2s1	82*	81*	2	70*	10	-4	76*	94*	78*	80*
CCOc1ccc2nc(NC(=O)Nc3cccs3)sc2c1	68*	40	1	57*	-5	51*	61*	82*	32	38
CCOc1ccc(-c2cn3ccccc3n2)cc1	49	72*	-3	66*	-410	86*	85*	96*	90*	84*
Cn1nnc2cc(NC(=O)Nc3ccccc3F)ccc21	.	.	2	.	1	.	.	.	.	.
N/C(=N\OC(=O)c1ccccc1Cl)c1ccccc1	94*	98*	2	95*	12	97*	99*	103*	97*	96*
CCCCNc1cc(NC(C)=O)cc2cc(OC)c(OC)cc12	51*	-10	3	32	-272	27	55*	15	2	1
N#C/C(=C\c1ccc(O)cc1)c1nc2ccccc2o1	84*	63*	-45	74*	-83	81*	80*	93*	62*	74*
COc1ccc(-c2cn3cc(C)ccc3n2)cc1OC	57*	16	2	36	-333	68*	65*	90*	89*	78*
COc1cc(NC(=O)c2ccccc2)cc(OC)c1	54*	47	1	12	5	18	18	68*	65*	49
O=C(Nc1nnc(C(F)(F)F)s1)C1COc2ccccc2O1 (centres undefined)	83*	64*	3	67*	15	81*	80*	95*	91*	85*
COc1ccccc1N=c1oc2cc(O)ccc2cc1C(N)=O	91*	0	-23	50	-285	99*	100*	101*	99*	92*
SMILES	SENP6 block	SENP7 inh	SENP1 FRET inh	SENP8 block-1	SENP8 block-2	SENP8 conf	SENP6 confirm	SENP7 conf	Casp3 SENP sel	Luc interf
CCCSc1ccc(C(=O)Nc2ccc(F)cc2F)cn1	52*	68*	3	36	14	1	-1	19	22	-7
O=C(c1ccc2[nH]c(=O)c(=O)[nH]c2c1)N1CCc2ccccc2C1	4	-13	0	-3	-352	.	.	.	.	.
Cn1c(N)c(C(=O)COC(=O)c2ncc(Cl)c(Cl)c2Cl)c(=O)n(C)c1=O	5	-1	2	2	6	.	.	.	.	.
CCCNC(=O)c1nn2cc(Br)cnc2c1Br	-12	10	3	0	10	.	.	.	.	.
N=C1S/C(=C\c2ccco2)C(=O)N1c1nccs1	58*	-6	-7	53*	14	-14	-1	23	31	2
O=C(Nc1ccc(OCc2ccccc2)cc1)Nc1ccccc1C(=O)NCCCN1CCOCC1	95*	97*	-1	95*	-4	98*	100*	103*	98*	88*
COC(=O)c1cnc(SCc2ccc(Cl)cc2)n1C	0	-9	-3	-12	5	.	.	.	.	.
CCSc1nnc(NC(=O)c2cnccn2)s1	-3	4	.	7	.	.	.	.	.	.
C=CCNC(=O)c1onc(CSc2cccc(C)c2)c1C(=O)O	-10	-7	2	-4	34	.	.	.	.	.
O=C(C1=C(O)C(=O)N(CCCn2ccnc2)C1c1cccc(Br)c1)c1ccco1 (centres undefined)	-20	-5	0	-5	4	.	.	.	.	.
CC(C)C(=O)Nc1ccc(Cl)cc1-c1nc2ccccc2[nH]c1=O	20	-4	-3	1	-26	.	.	.	.	.
CSc1ccc(/C=N/NC(=O)c2cc(O)cc(O)c2)cc1	58*	43	3	22	-169	59*	58*	84*	65*	65*
